The species named for assay [1] is Rattus norvegicus. The experiment in a line: Potency required for stimulation of [35S]GTP gamma-S binding to rat spleen was determined. Format: functional, organism-based. A general note: Binding of GTPγS marks nucleotide exchange on a G protein.
For assay [2], the species on record is Rattus norvegicus. Nature of the assay: Relative intrinsic activity in stimulation of [35S]GTP gamma-S binding to rat adipocyte was determined. Format: functional. The essentials: (§1)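 Relative intrinsic activity is maximal stimulation of [35S]GTPγS binding (0.2 nM) as a percentage of the maximum given by nicotinic acid, which is set at 100%. Rat membranes (adipocyte for line 3, spleen for line 4) at 1 to 1.5 µg protein were incubated 90 min at 25 °C with 10 µM GDP and 100 mM NaCl, then filtered. Values are arithmetic mean ± SEM.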

For assay [3], the species on record is Rattus norvegicus. The experiment in a line: G protein activation was measured by stimulation of [35S]GTP gamma-S binding to rat adipocyte membranes. It is filed as functional.
The species named for assay [4] is Rattus norvegicus. Nature of the assay: Relative intrinsic activity in stimulation of [35S]GTP gamma-S binding to rat spleen was determined. It is filed as functional. The method in brief:
as §1

Take `O=C(O)c1cc(Cc2ccccc2)n[nH]1`: the values for the EC50 in the assay filed under Rattus norvegicus [1] and in the assay listed under Rattus norvegicus [3] were 86.9 µM and 70.7 µM, respectively. For the same compound, the RIA in the assay listed under Rattus norvegicus [2] was determined as 52.4%; in the assay filed under Rattus norvegicus [4] it was 50.3%.
Turning to `CCCc1cc(C(=O)O)n[nH]1`, the EC50 (in general, the concentration giving half of the maximal effect) in the assay filed under Rattus norvegicus [1] stood at 5.09 µM; in the assay listed under Rattus norvegicus [3], 6.1 µM. Besides, the RIA in the assay listed under Rattus norvegicus [2] is reported as 53.5%; in the assay filed under Rattus norvegicus [4] it was 69.9%.
Take `O=C(O)c1cccnc1` [NIACIN]: the concentration giving a half-maximal response (EC50) was found to be 0.74 µM in the assay listed under Rattus norvegicus [1] and 1.7 µM in the assay listed under Rattus norvegicus [3]. For the same compound, the RIA in the assay listed under Rattus norvegicus [2] and in the assay listed under Rattus norvegicus [4] was 100% throughout.
Regarding `O=C(O)c1cc(Cc2cccc(Cl)c2)n[nH]1`, in the assay filed under Rattus norvegicus [2], the RIA was 39.4%. The compound also had an EC50 in the assay filed under Rattus norvegicus [3] of 46.6 µM.
Turning to `CCCCc1cc(C(=O)O)n[nH]1`, the results for the EC50 in the assay listed under Rattus norvegicus [1] and in the assay filed under Rattus norvegicus [3] were 2.26 µM and 4.12 µM, respectively. Also, the RIA turned out to be 75.7% in the assay filed under Rattus norvegicus [2] and 80.7% in the assay filed under Rattus norvegicus [4].
On the same counts, the results for `O=C(O)c1n[nH]c2c1CCC2` are 6.97 µM, 6.44 µM, 51.7% and 55.9%.
For `O=C(O)c1cc[nH]n1`, in that order: 21.5 µM, 16 µM, 78.5% and 85.3%.
For the compound `O=C(O)c1n[nH]c2c1CCCC2`, the values for the EC50 in the assay filed under Rattus norvegicus [1] and in the assay filed under Rattus norvegicus [3] were 64.6 µM and 85.1 µM, respectively. For the same compound, the RIA in the assay listed under Rattus norvegicus [4] is 47.2%.
In the case of `CC(C)c1cc(C(=O)O)n[nH]1`, the concentration giving a half-maximal response (EC50) in the assay listed under Rattus norvegicus [1] worked out at 21.8 µM; in the assay filed under Rattus norvegicus [3], 13.7 µM. The results for the RIA in the assay listed under Rattus norvegicus [2] and in the assay listed under Rattus norvegicus [4] were 49.2% and 67.7%, respectively.

These data come from ChEMBL document CHEMBL1145993, “Pyrazole derivatives as partial agonists for the nicotinic acid receptor” (J Med Chem, 2003).
